Sampled rows, rich in hits. Any-hit rate of the full collection: about 3.7%.
hERG rescue: shields human hERG channel from block by proarrhythmic agents | Q12809 | CHO-hERG, FluxOR thallium flux, dofetilide IC70 present | activation (rescue from dofetilide block), less the hit threshold, % at 10 µM | 0.51% of 310,000 active | AID 1511;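 active = activation above the mean of controls blocked by dofetilide plus 5 SD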;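 also: thallium influx through hERG after potassium depolarization seen as dye fluorescence rise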
Kir21 block: Kir2.1 (mouse) channel inhibition | P35561 | HEK293-Kir2.1, FluxOR thallium flux fluorescence; hits give low values | B-score at 10 µM | 0.85% of 310,000 active;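 active = fluorescence ratio B-score at or below minus 3 SD of library scores, with starting-brightness B-score within 2 SD, cut at about -4.2 in these data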;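 also: channel flux triggered by added potassium and thallium sulfate stimulus; B-score of peak minus minimum fluorescence over baseline after thallium stimulus; more negative B-score means stronger Kir2.1 block with less thallium influx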
Target sequence (P35561 whole entry, looked up): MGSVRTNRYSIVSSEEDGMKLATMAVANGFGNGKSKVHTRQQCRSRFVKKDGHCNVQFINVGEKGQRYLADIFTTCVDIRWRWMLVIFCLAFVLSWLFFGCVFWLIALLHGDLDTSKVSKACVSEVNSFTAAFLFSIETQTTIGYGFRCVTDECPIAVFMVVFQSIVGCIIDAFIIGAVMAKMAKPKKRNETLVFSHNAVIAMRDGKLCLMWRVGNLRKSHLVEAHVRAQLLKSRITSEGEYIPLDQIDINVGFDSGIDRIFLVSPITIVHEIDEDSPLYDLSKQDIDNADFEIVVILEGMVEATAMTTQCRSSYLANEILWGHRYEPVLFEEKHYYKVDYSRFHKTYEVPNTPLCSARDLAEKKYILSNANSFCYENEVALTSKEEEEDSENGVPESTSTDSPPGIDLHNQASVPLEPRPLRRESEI
KCNQ1 block: human KCNQ1 channel inhibition; P51787; CHO-K1 KCNQ1, FluxOR thallium flux fluorescence; hits give high values; B-score at 10 µM; 1.3% of 310,000 active;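 active = compounds whose thallium flux B-score, printed positive for inhibition, exceeds three library SD while starting fluorescence stays within three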;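 also: channel opened by potassium depolarization with thallium stimulus after 20 min compound exposure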
KCNQ1 pot: potentiators or activators of human KCNQ1 potassium channel | B-score at 10 µM | P51787 | 0.35% of 310,000 active | CHO-K1 KCNQ1, thallium flux FluxOR fluorescence; hits give high values;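 active = fluorescence ratio B-score, a plate-corrected score, at least three library SD, with initial intensity B-score within 5 SD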
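assay system = KCNQ1-transfected CHO-K1 cells | medium = assay buffer with matched DMSO | probe or stimulus = depolarizing K+/Tl+ stimulus, K2SO4 and Tl2SO4 each 12.5 mM in 5x stock | dosing = single dose | incubation = dye 90 min, compound 20 min, room temperature | detection = kinetic FluxOR fluorescence, 10 s baseline plus 110 s post-stimulus | evaluation = ratio B score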
KCNK3 inh: human KCNK3 channel inhibition, primary screen | O14649 | CHO-KCNK3 thallium flux, FluxOR fluorescence; hits give low values | B-score at 10 µM | 0.84% of 340,000 active;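 active = B-score under library mean minus 4 SD, starting fluorescence ratio at most library mean plus 5 SD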;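 also: more negative B-score means stronger inhibition of thallium flux through KCNK3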
KCNK9 inh: inhibitors of human KCNK9 two-pore domain potassium channel; Q9NPC2; HEK293 KCNK9, FluxOR thallium flux fluorescence; hits give low values; B-score at 10 µM; 1.2% of 310,000 active;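 active = ratio B-score over 3 SD below the library mean, with starting fluorescence within 5 SD of its mean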;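 also: negative B-score means less thallium flux so channel inhibition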
Starred values were filed as active, the others as inactive; i = inactive; . = no result given.

SMILES	hERG rescue	Kir21 block	KCNQ1 block	KCNQ1 pot	KCNK3 inh	KCNK9 inh
C=CCN(C(=O)CNC(=O)c1ccco1)C(C(=O)NC1CCCC1)c1ccc(OC)cc1 (centres undefined)	-5.2	-0.91	i	i	i	i
O=C(Cc1cc(=O)[nH]c(=O)[nH]1)N1CCC(Cc2ccccc2)CC1	-12.2	-0.19	i	i	i	i
Cc1cccc(OCCNC(=O)c2ccc(Oc3ccc(C(F)(F)F)cc3[N+](=O)[O-])cc2)c1	-16.5	-0.06	6*	i	-9.46*	i
CC(C)=CCc1c2c(c3occ(-c4ccc(O)cc4)c(=O)c3c1O)C=CC(C)(C)O2	-7.6	-1.42	i	i	i	i
CC(=O)c1cc2c(cc1NS(=O)(=O)c1ccc3c(c1)OCCO3)OCO2	5.1*	1.7	i	i	i	i
Cc1ccccc1NS(=O)(=O)c1ccc(C(=O)N2CCCC(C(F)(F)F)C2)cc1 (centres undefined)	-2.5	-1.99	i	i	i	i
Cc1cc(=O)oc2cc(NC(=O)COc3ccccc3[N+](=O)[O-])ccc12	.	.	.	.	i	.
COc1ccc(N(C)C(=O)c2ccc3nc(-c4ccccc4)c(-c4ccccc4)nc3c2)cc1	-9.7	-1.04	9*	i	i	-7.36*
O=C(NCc1ccco1)c1sc(=S)n2c1[nH]c(=O)c1ccccc12	-8.8	0.77	7*	i	i	i
Cc1ccc(S(=O)(=O)/N=C2/NC(=O)/C(=C/c3ccc(Br)o3)S2)cc1	-2.0	-0.37	i	i	i	i
COc1cc(/C=C2/C(=O)NN(c3ccccc3)C2=O)cc(Br)c1O	6.8*	0.2	i	i	i	i
C=CCNCCOCCOc1ccc(Cl)cc1C(C)(C)C	-9.6	-10.9*	i	i	i	i
Cc1ccc(NC(=O)c2ccc(=O)[nH]n2)cc1S(=O)(=O)Nc1ccc(SC(F)F)cc1	.	.	.	.	i	.
CCC(NC(=O)Nc1nnc(C(F)(F)F)s1)(C(F)(F)F)C(F)(F)F	-50.1	-4.52*	i	i	i	i
Cc1ccc(NC(=S)NNC(=O)c2ccccc2O)c(C)c1	-8.3	1.05	10*	i	i	i
OCCN1CCOCCOc2ccccc2OCCOCC1	-4.9	-0.17	i	i	i	i
O=c1[nH]c(N/N=C\c2ccc3c(c2)OCO3)nc2ccccc12	-5.5	0.32	i	i	i	i
CS(=O)(=O)N(CCc1ccccc1)CC(=O)Nc1ccc2c(c1)OCO2	-8.2	0.09	i	i	i	-7.91*
COc1ccc(-c2c(C)nn3c(N4CCCCCC4)cc(C)nc23)cc1OC	-15.9	-0.33	i	i	i	i
CNC(=S)N1N=C(c2cccs2)CC1c1ccc(F)cc1 (centres undefined)	-8.9	0.22	i	i	i	i
CCOC(=O)C1CCCN(C(=O)C2CCN(S(=O)(=O)c3ccc4ccccc4c3)CC2)C1 (centres undefined)	-15.6	0.38	i	10*	i	i
O=c1nc(/C=C/c2ccc(-c3ccc(F)cc3)o2)cc(C(F)(F)F)[nH]1	-26.9	-11.6	11*	i	.	i
COc1ccc(C(=O)C2CCCN(C(=O)c3n[nH]c4c3CCCC4)C2)cc1OC (centres undefined)	-11.3	-0.69	i	i	i	i
CCN(CC)CC(=O)Nc1ccc2c(c1)Nc1ccccc1CC2	-2.4	-5.57*	i	8*	i	i
COc1ccc(CC(=O)Nc2ccccc2N2CCCC2)cc1OC	-5.4	-4.45*	i	i	i	i
SMILES	hERG rescue	Kir21 block	KCNQ1 block	KCNQ1 pot	KCNK3 inh	KCNK9 inh
CCCCCNC(=O)C(C#N)c1nc2ccccc2nc1N1CCCC1 (centres undefined)	-13.4	-1.96	7*	i	i	i
O=C(Cc1c[nH]c2ccccc12)N1CCN(S(=O)(=O)c2cccc(Cl)c2Cl)CC1	.	.	.	.	i	.
COc1ccc(NC(=O)c2cccc(N3C(=O)C4C5C=CC(C6CC56)C4C3=O)c2)cc1 (centres undefined)	-13.7	0	i	i	i	i
NS(=O)(=O)c1ccc(N2N=C(c3ccccc3)CC2c2ccc(F)cc2)cc1 (centres undefined)	-10.4	1.31	6*	i	i	-7.74*
CCOc1ccc(N(C)S(=O)(=O)c2c[nH]c(C(=O)OC)c2)cc1	-5.6	0.71	i	i	i	i
Cc1sc(NC(=O)c2cc(-c3ccc(Cl)cc3)nc3ccccc23)c(C(N)=O)c1C	-11.6	0.51	i	i	i	i
Cc1ccc(NC(=O)c2cccs2)cc1S(=O)(=O)Nc1cccc(Cl)c1	-9.4	-0.93	i	i	i	-7.79*
COc1ccccc1NC(=O)CSc1nccn1Cc1ccccc1	-7.6	-3.41	i	i	i	i
COc1ccc(C2CC(c3ccccc3)=NN2c2ccc(/C=N/NC(=O)c3ccncc3)cc2)cc1 (centres undefined)	-3.6	-0.57	6*	i	i	i
CCCn1nc(C(=O)Nc2ccc3c(c2)OCO3)c2ccccc2c1=O	.	.	.	.	i	.
COc1ccc(C2C(C(=O)c3ccccc3)=C(C)Nc3nc4ccccc4n32)c(OC)c1 (centres undefined)	-6.4	-1.16	i	i	i	i
CC1(N2CCCCC2)CC2(O)C(=[N+]1[O-])CCC/C2=N\O (centres undefined)	-6.1	-0.15	i	8*	i	i
NCCSc1c(-c2ccc(Cl)cc2)[nH]c2ccccc12	-22.0	-9.88*	i	i	i	-7.31*
Fc1ccccc1NC(=S)NN(Cc1ccccc1)c1ccccc1	-11.8	-2.11	i	i	i	i
Clc1ccc2nc(C3CCN(Cc4ccccc4)CC3)[nH]c2c1	-5.6	-6.78*	i	i	i	i
Cc1cc(-c2ccccc2)n(-c2ccccc2)n1	-7.1	-0.53	i	i	i	i
Cc1nc2ccc(C(=O)O)cc2c2c1CC(C)S2 (centres undefined)	-9.1	1.9	i	i	i	i
O=C(Oc1ccc(=O)n(-c2ccccc2)n1)c1ccc(Cl)cc1	-16.1	-4.34*	i	i	i	i
CCC/C(C#CCCN1C(=O)c2ccccc2C1=O)=C1/c2ccccc2C(=O)N1c1ccccc1	.	.	.	.	i	.
COc1cccc(CC2(CO)CCCN(Cc3c(C)cc(C)cc3-n3cccn3)C2)c1 (centres undefined)	-25.7	-5.37*	i	i	i	i
Cc1cc(C)n2nc(SC(C)C(=O)N(C)c3ccccc3)nc2n1 (centres undefined)	.	.	.	.	i	.
CCOC(=O)[C@H]1[C@H]2COc3ccc(Cl)cc3[C@@H]2N2C(=O)CN(Cc3ccc(Cl)cc3)C(=O)[C@@]12C	.	.	.	.	i	.
O=C1C(=Nc2cccc(Cl)c2)CC(c2ccc(Cl)cc2)N1c1cccc(Cl)c1 (centres undefined)	-7.8	-0.67	i	i	i	i
